# Experimental data collected from several papers.
# Protocols differ between the studies behind these lines.
# MAP2K6: Dual specificity mitogen-activated protein kinase kinase 6 (MAP2K6, Homo sapiens, UniProt P52564)
SMILES,target,test,setting,endpoint,value
COc1cc2ncnc(Nc3ccc(Oc4ccccc4)cc3C)c2cc1OC,MAP2K6,"enzyme activity, inhibitor",1 µM,inhibition,3%
COc1cc(/C=C/C(=O)CC(=O)/C=C/c2ccc(O)c(OC)c2)ccc1O,MAP2K6,"enzyme activity, inhibitor",1 µM,activity vs control,102%
Cn1c(=O)n(-c2ccc(C(C)(C)C#N)cc2)c2c3cc(-c4cnc5ccccc5c4)ccc3ncc21,MAP2K6,"enzyme activity, inhibitor",10 µM,remaining activity,93%
CN(C)CC#Cc1ccc(OCCCc2sc(N3CCc4cccc(C(=O)Nc5nc6ccccc6s5)c4C3)nc2C(=O)O)c(F)c1,MAP2K6,"cell-free assay, competition with immobilised ligand",1 µM,remaining binding,100%
CN(C)C1CCN(CC#Cc2nn(C3CCCC3)c3nc(NCc4ccccc4)ncc23)C1 (centres unmarked),MAP2K6,"enzyme activity, inhibitor, FRET",0.1 µM,inhibition,0%
O=C1NC(=O)c2cc(Nc3ccc(F)cc3)c(Nc3ccc(F)cc3)cc21,MAP2K6,cell-free assay,0.5 µM,remaining signal,110%
Cn1cc(Cl)c2c(Oc3c(F)cc(Nc4cc(Cl)nc(N)n4)cc3F)ccnc21,MAP2K6,"cell-free assay, competition with immobilised ligand",0.1 µM,remaining binding,100%
Cn1c2c(Cl)c(Cl)ccc2c2cc[nH]c(=O)c21,MAP2K6,"thermal stability, DSF",10 µM,ΔTm,0.2 °C
CS(=O)(=O)CCNCc1ccc(-c2ccc3ncnc(Nc4ccc(OCc5cccc(F)c5)c(Cl)c4)c3c2)o1,MAP2K6,cell-free assay,0.5 µM,remaining signal,95.4%
CNCc1ccc(-c2cc(-c3nc(-c4ccc(S(=O)(=O)C(C)C)cc4)cnc3N)on2)cc1,MAP2K6,"enzyme activity, inhibitor",0.4 µM,inhibition,15%
CC(C)(O)c1cncc(-c2nc3ccc(F)cc3n2C2CC2)c1,MAP2K6,"cell-free assay, competition with immobilised ligand",1 µM,remaining binding,100%
Nc1ncnc2occ(-c3ccc(NC(=O)Nc4cc(C(F)(F)F)ccc4F)cc3)c12,MAP2K6,"cell-free assay, inhibitor",20 µM,remaining signal,58%
Cc1ccc(Nc2nccc(N(C)c3ccc4c(C)n(C)nc4c3)n2)cc1S(N)(=O)=O,MAP2K6,"enzyme activity, inhibitor",10 µM,inhibition,90%
Cn1c2c(c3ccc(Cl)c(Cl)c31)C(C#N)C(C)(C)NC2=O (centres unmarked),MAP2K6,"thermal stability, DSF",10 µM,ΔTm,0.2 °C
Oc1cccc(-c2nc(N3CCOCC3)c3oc4ncccc4c3n2)c1,MAP2K6,"enzyme activity, inhibitor",10 µM,remaining activity,107%
Cc1sc(C(=O)NC2COC2)cc1-n1cc(NC(=O)Nc2c(F)cccc2Cl)cn1,MAP2K6,"enzyme activity, inhibitor",10 µM,remaining activity,86.4%
CCC(=N\O)/C(C)=C/c1ccc(F)cc1,MAP2K6,"cell-free assay, competition with immobilised ligand",1 µM,remaining binding,98%
CN1CCC2(CC1)NC(=O)c1c(c3ccc(Cl)c(Cl)c3n1C)C2C#N (racemic),MAP2K6,"thermal stability, DSF",10 µM,ΔTm,0 °C
O=C(Nc1cnn(-c2csc(C(=O)NC3COC3)c2)c1)Nc1ccccc1Cl,MAP2K6,"enzyme activity, inhibitor",5 µM,remaining activity,96.4%
COc1cc(Nc2cnc(C#N)c(O[C@H](C)CN(C)C)n2)ncc1-c1cnn(C)c1,MAP2K6,"enzyme activity, inhibitor, radiometric",10 µM,remaining activity,91%
CC(C)(C)c1nc(-c2cccc(NS(=O)(=O)c3c(F)cccc3F)c2F)c(-c2ccnc(N)n2)s1,"Dual specificity mitogen-activated protein kinase kinase 6 (MAP2K6, Homo sapiens, UniProt P52564, S207D/T211D)","enzyme activity, inhibitor, radiometric",1 µM,remaining activity,96%
CCN1CCC2(CC1)NC(=O)c1c(c3ccc(Cl)c(Cl)c3n1C)C2C#N (racemic),MAP2K6,"thermal stability, DSF",10 µM,ΔTm,0 °C
C[S+]([O-])c1ccc(-c2nc(-c3ccncc3)c(-c3ccc(F)cc3)[nH]2)cc1 (centres unmarked),MAP2K6,cell-free assay,0.5 µM,remaining signal,102%
C[C@H](c1ccc(F)cc1)N(Cc1cccc(C(=O)O)c1)C(=O)c1cnc2ccccc2c1,MAP2K6,"cell-free assay, competition with immobilised ligand",1 µM,remaining binding,100%
Cc1ccc(C(=O)NCc2ccsc2)cc1C#Cc1cn(C(C)C)c2ncnc(N)c12,MAP2K6,"enzyme activity, inhibitor",1 µM,activity vs control,86%
Cc1cc(NC(=O)c2cccc3cc(-c4cccc5[nH]nc(N)c45)ccc23)ccc1F,MAP2K6,"enzyme activity, inhibitor",0.1 µM,activity vs control,89%
Nc1nc(Nc2ccc(S(N)(=O)=O)cc2)nn1C(=O)c1c(F)cccc1F,MAP2K6,cell-free assay,0.5 µM,remaining signal,90.5%
CNC(=O)c1cc(Oc2ccc(NC(=O)Nc3ccc(Cl)c(C(F)(F)F)c3)cc2)ccn1,MAP2K6,"enzyme activity, inhibitor",0.3 µM,inhibition,-1%
Cc1ccc(NC(=O)c2ccc(C)c(C(F)(F)F)c2)cc1C#Cc1nn(C2CCC(O)CC2)c2ncnc(N)c12 (centres unmarked),MAP2K6,cell-free assay,10 µM,remaining signal,43%
CN(C)c1ncnc(-c2ccc3nc(Nc4cc(CN5CCN(C(=O)CC(F)(F)F)CC5)ccn4)[nH]c3c2)c1Cl,MAP2K6,"cell-free assay, competition with immobilised ligand",1 µM,remaining binding,92%
CCN(CC)c1ccc(C2=NNC(=O)CC2C)cc1[N+](=O)[O-] (centres unmarked),MAP2K6,"enzyme activity, inhibitor",10 µM,remaining activity,97%
Cc1c[nH]c2nccc(Oc3c(F)cc(Nc4cc(Cl)nc(N)n4)cc3F)c12,MAP2K6,"cell-free assay, competition with immobilised ligand",0.1 µM,remaining binding,99%
O=C1Nc2ccc(Cl)cc2C1=Cc1cc(Cl)c(O)c(Cl)c1,MAP2K6,cell-free assay,0.5 µM,remaining signal,96.4%
Cn1c2c(c3ccc(Cl)c(Cl)c31)C(C#N)C1(CCCC1)NC2=O (centres unmarked),MAP2K6,"thermal stability, DSF",10 µM,ΔTm,0 °C
CN(C)C(=O)Cn1cc(-c2nc(C3(c4ccc(-c5cnc(N)nc5)cc4)CC3)no2)cn1,MAP2K6,"cell-free assay, competition with immobilised ligand",1 µM,remaining binding,100%
